# Calls of active or inactive are those of the source. The calls are words filed in the database; no cut-off is given here.
# Columns and labels:
# [1] = tested on: Mycobacterium tuberculosis; assay: Antimicrobial activity against Mycobacterium tuberculosis expressing EmbC gene after 48 hrs; format: functional
# [2] = tested on: Mycolicibacterium smegmatis; assay: Antimicrobial activity against Mycobacterium smegmatis expressing EmbC M286L mutant gene at 32 ug/ml after 48 hrs; format: functional, organism-based
# [3] = tested on: Mycolicibacterium smegmatis; assay: Antimicrobial activity against Mycobacterium smegmatis expressing EmbC D280G mutant gene at 32 ug/ml after 48 hrs; format: functional, organism-based
# [4] = tested on: Mycolicibacterium smegmatis; assay: Antimicrobial activity against Mycobacterium smegmatis expressing EmbC D280G mutant gene after 48 hrs by agar proportion method; format: functional
# [5] = tested on: Mycolicibacterium smegmatis; assay: Antimicrobial activity against Mycobacterium smegmatis expressing EmbC M286L mutant gene after 48 hrs by agar proportion method; format: functional
# [6] = tested on: Mycobacterium tuberculosis; assay: Antimicrobial activity against Mycobacterium tuberculosis embA gene after 48 hrs by agar proportion method; format: functional
# [7] = tested on: Mycolicibacterium smegmatis; assay: Antimicrobial activity against Mycobacterium smegmatis expressing EmbC M286V mutant gene at 32 ug/ml after 48 hrs; format: functional, organism-based
# [8] = tested on: Mycobacterium tuberculosis; assay: Antimicrobial activity against Mycobacterium tuberculosis expressing EmbC gene after 48 hrs by agar proportion method; format: functional
# [9] = tested on: T1, Probable arabinosyltransferase A (Mycobacterium smegmatis (strain ATCC 700084 / mc(2)155)), A0R612 [D280G]; assay: Inhibition of Mycobacterium smegmatis EmbC D280G mutant assessed as effect on LAM production at 32ug/ml after 2 hrs by immunoblotting; settings: Mycolicibacterium smegmatis
# T1 sequence (whole entry): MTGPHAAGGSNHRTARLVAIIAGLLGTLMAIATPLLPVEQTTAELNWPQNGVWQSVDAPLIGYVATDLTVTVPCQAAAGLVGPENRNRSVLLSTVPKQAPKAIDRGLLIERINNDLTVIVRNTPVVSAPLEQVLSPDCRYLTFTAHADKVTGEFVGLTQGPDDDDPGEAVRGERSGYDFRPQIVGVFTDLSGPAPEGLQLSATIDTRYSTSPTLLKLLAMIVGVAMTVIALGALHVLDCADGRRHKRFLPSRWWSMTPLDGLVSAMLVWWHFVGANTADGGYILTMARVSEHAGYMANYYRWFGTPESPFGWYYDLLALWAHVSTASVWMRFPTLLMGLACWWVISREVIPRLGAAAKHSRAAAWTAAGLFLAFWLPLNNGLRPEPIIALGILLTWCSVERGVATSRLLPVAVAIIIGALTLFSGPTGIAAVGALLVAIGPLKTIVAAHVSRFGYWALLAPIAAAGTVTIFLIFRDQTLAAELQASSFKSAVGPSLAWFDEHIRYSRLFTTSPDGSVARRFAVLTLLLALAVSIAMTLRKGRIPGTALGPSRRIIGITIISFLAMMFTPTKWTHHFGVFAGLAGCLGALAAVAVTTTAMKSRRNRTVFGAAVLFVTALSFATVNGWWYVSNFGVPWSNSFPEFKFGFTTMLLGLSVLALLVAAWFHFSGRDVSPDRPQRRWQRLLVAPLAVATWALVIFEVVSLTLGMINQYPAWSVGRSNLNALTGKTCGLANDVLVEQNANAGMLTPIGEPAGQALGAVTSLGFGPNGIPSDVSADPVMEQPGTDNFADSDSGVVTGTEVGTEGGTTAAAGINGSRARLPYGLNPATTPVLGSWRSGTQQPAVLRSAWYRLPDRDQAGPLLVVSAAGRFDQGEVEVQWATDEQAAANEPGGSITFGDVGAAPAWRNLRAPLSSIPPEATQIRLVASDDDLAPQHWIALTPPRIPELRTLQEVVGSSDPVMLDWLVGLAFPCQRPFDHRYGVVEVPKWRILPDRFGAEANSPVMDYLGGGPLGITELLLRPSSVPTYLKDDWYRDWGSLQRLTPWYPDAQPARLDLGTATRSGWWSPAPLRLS
# [10] = tested on: Mycobacterium tuberculosis; assay: Inhibition of Mycobacterium tuberculosis EmbC assessed as effect on LAM production at 1 ug/ml after 2 hrs by immunoblotting
# Method in brief: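 M. tuberculosis grown in 7H9 plus 10% OADC with hygromycin 100 µg/ml, kanamycin 20 µg/ml and EMB 0 to 128 µg/ml for 14 days. Cells extracted in phenol-water (1:1) at 80°C for 2 h, then chloroform added. Aqueous phase run on denaturing, nonreducing acrylamide gels with periodic acid-Schiff staining or CS-35 anti-LAM immunoblot.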
# [11] = tested on: Mycolicibacterium smegmatis; assay: Antimicrobial activity against Mycobacterium smegmatis expressing EmbC M286V mutant gene after 48 hrs by agar proportion method; format: functional
# [12] = tested on: Mycolicibacterium smegmatis; assay: Antimicrobial activity against Mycobacterium smegmatis expressing EmbC M286I mutant gene after 48 hrs by agar proportion method; format: functional
# [13] = tested on: Mycolicibacterium smegmatis; assay: Antimicrobial activity against Mycobacterium smegmatis expressing EmbC M286I mutant gene at 32 ug/ml; format: functional, organism-based
# [14] = tested on: Mycolicibacterium smegmatis; assay: Antimicrobial activity against Mycobacterium smegmatis expressing EmbC gene after 48 hrs by agar proportion method; format: functional, organism-based
smiles,measurement,setting,value
CC[C@@H](CO)NCCN[C@@H](CC)CO [ETHAMBUTOL],MIC,[1],3 µg/mL
same,Activity,[2],inactive
same,Activity,[3],inactive
same,MIC,[4],64 µg/mL
same,MIC,[5],64 µg/mL
same,MIC,[6],3 µg/mL
same,Activity,[7],inactive
same,MIC90,[8],1 µg/mL
same,inhibition,[9],Active
same,inhibition,[10],Active
same,MIC,[11],32 µg/mL
same,MIC,[12],32 µg/mL
same,Activity,[13],inactive
same,MIC,[14],inactive

# Reference: ChEMBL document CHEMBL1649213, “The arabinosyltransferase EmbC is inhibited by ethambutol in Mycobacterium tuberculosis” (2009)
